Screening results: PubChem BioAssay, several laboratories
Shown is part of a subset that was picked to be rich in hits.
UPR XBP1 act: activators of adaptive arm of unfolded protein response (XBP1); CHO-XBP1 luciferase reporter, IRE1-XBP1 UPR activation, luminescence; percent of tunicamycin response, DMSO as zero; activation, % at 20 µM; 0.33% of 330,000 active; AID 463104;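 active = versus positive control, 20 µM dose yields 30% or more activation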;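 also: 100% = tunicamycin at 10 µg/mL and 0% = DMSO only wells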
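Material: CHO cell line with stable XBP1 luciferase reporter; schedule: 16-18 h cell attachment at 37 °C, then 6 h compound exposure; signal: glow luminescence from Steady-Glo reagent; medium: serum-containing F12 medium, 10% FBS; benchmarks: tunicamycin 10 µg/mL and vehicle-only wells; read-out: percent activation relative to tunicamycin reference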
A1 inh: inhibitors of the anti-apoptotic protein A1, read as caspase activation. caspase activation, % (concentration not given with the values). MEF A1-2A-BIM cells, Caspase-Glo 3/7 luminescence, 3 h; percent of clofoctol response, vehicle zero. 0.066% of 330,000 active;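 active = over half of replicate activation scores above 10%, or exactly half above 10 with the replicate mean above 10; inconclusive = replicate mean below 10 yet half the replicates above 10; inactive = over half of replicates below 10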
UPR CHOP act: apoptotic UPR (CHOP) activation; activation, % at 10 µM; 0.34% of 330,000 active; AID 449763; CHO-CHOP luciferase reporter, luminescence; percent of tunicamycin response over DMSO baseline;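 active = at 10 µM dose, activation of 40% or more, normalized to positive control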;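 also: 100% = tunicamycin at 10 µg/mL and 0% = DMSO alone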
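Evaluation: % reporter activation, DMSO baseline versus tunicamycin full activation; System: CHO-CHOP luciferase reporter cell line; Input: 500 cells/well; Incubation: 6 h compound treatment, 37 °C; Measured by: Steady-Glo luciferase luminescence; Dosing: one dose, 10 µM in 0.5% DMSO; Buffer or medium: F12 medium, 10% FBS; Benchmarks: positive tunicamycin 10 µg/mL, negative DMSO alone.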
CHOP inh: blocks CHOP induction under ER stress; CHO-K1 CHOP-promoter luciferase, tunicamycin-induced, 15-18 h; inhibition, % at 10 µM; 3.8% of 220,000 active; AID 2732;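 active = compounds that reduced the stress-induced luciferase reporter signal by more than about 70% of percent inhibition, limit read from the data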;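 also: 0% = tunicamycin plus vehicle and 100% = wells without tunicamycin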
* marks the source's active call; other numbers are inactive results; ? = inconclusive; nt = not tested or not shown.

SMILES	UPR XBP1 act	A1 inh	UPR CHOP act	CHOP inh
O=C(/C=C/c1ccc(Br)cc1)NC(=S)NNC(=O)c1ccco1	4	1	-1	76*
N#Cc1ccsc1NC(=O)CN1CCN(S(=O)(=O)c2ccc3ccccc3c2)CC1	-4	0	0	78*
COc1ccc(NC(=O)CN(C)C(=O)c2cccc(S(=O)(=O)Nc3ccc(OC)cc3)c2)cc1	-3	0	2	nt
Cc1ccccc1NC(=O)C1CCCN1/C=C/C(=O)C(F)(F)F (stereo not drawn)	-5	0	0	-6
CCC(C)c1nc2ccsc2c(N2CCOC2=O)c1-c1ccccc1 (stereo not drawn)	-1	-1	-1	nt
CC(C)(C)n1nnnc1C(c1cccc(C#N)c1)N1CCC(Cc2ccccc2)CC1 (stereo not drawn)	-3	0	5	80*
CC(=O)N1N=C(c2ccc(C)cc2)OC1c1ccc(Br)cc1 (stereo not drawn)	0	0	4	93*
CCOC(=O)Cn1nnc(-c2ccc(SC)cc2)n1	2	0	2	21
CC(=O)c1ccc(N2CCN(C(=O)COc3ccc4c(c3)CCC4)CC2)cc1	-2	1	2	nt
COC(=O)Nc1ccc2ncn(C)c(=O)c2c1	-3	0	1	16
O=C1C(Cl)=C(Nc2ccc3cn[nH]c3c2)C(=O)c2ccccc21	nt	3	nt	107*
O=C(CCCn1c(=O)c2ccccc2n(CC(=O)NCc2ccco2)c1=O)NCc1ccco1	0	-2	-1	73*
CC(=O)Nc1ccc(C(=O)NCC(c2ccco2)N(C)C)cc1 (stereo not drawn)	0	0	1	nt
CCC(=O)Nc1cc2nn(-c3ccccc3)nc2cc1Cl	-1	-9	-2	79*
CC1CC(C)CN(C(=O)Cn2c(=O)oc3cc(S(=O)(=O)N4CCCC4)ccc32)C1 (stereo not drawn)	-2	0	0	nt
CCOc1cccc(C(=O)Nc2nnc(-c3ccco3)s2)c1	-6	-10	-2	74*
CCCCCc1ccc(S(=O)(=O)NCCc2ccncc2)cc1	0	0	-1	72*
COc1cccc(NC(=O)c2ccc(-n3cccn3)nc2)c1	3	-2	1	-6
CCCCNC(=O)C(=O)N/N=C/c1ccc(OCC(=O)Nc2cccc(OC)c2)c(OC)c1	-1	1	2	99*
Cc1ccc(/C(N)=N/OC(=O)COc2ccccc2Cl)cc1	0	-3	4	70*
COc1cc(/C=C2\SC(=O)N(CC(=O)Nc3ccccc3F)C2=O)cc(Cl)c1O	-4	0	4	nt
Cc1cc(C)n(-c2cc(N3CCN(C(=O)c4ccc(C(C)(C)C)cc4)CC3)ccc2[N+](=O)[O-])n1	0	1	3	73*
O=C1c2ccccc2C(=O)N1OS(=O)(=O)c1ccc(F)cc1	nt	3	nt	nt
O=c1c([N+](=O)[O-])c(O)c2ccccc2n1Cc1ccccc1	-5	?	1	nt
Cc1ccc(NC(=O)C(C)c2ccc(-c3ccccc3)c(F)c2)cc1 (stereo not drawn)	-2	0	-1	73*
SMILES	UPR XBP1 act	A1 inh	UPR CHOP act	CHOP inh
Cc1nc2cccc(C(=O)NC3CCCCC3)c2o1	-1	0	0	-15
C=C(C)C1CC=C(C)/C(=N/NC(=O)COc2ccc(Cl)cc2)C1 (stereo not drawn)	4	0	-1	86*
COc1ccc(-c2nc3c(c(=O)[nH]c(=O)n3Cc3ccccc3)n2Cc2ccccc2)cc1	6	0	7	76*
Cc1cc(NC(=O)NC(=O)c2ccc(F)cc2F)n[nH]1	-15	-2	-2	8
COC(=O)c1sc2nc(C)cc(C)c2c1N	-3	-1	2	7
C/C(=N\NC(=O)COc1ccc(C(C)(C)C)cc1)c1cc2ccccc2o1	4	0	5	74*
COc1cc(/C=C2\SC(=S)N(c3cccnc3)C2=O)ccc1O	-1	-2	1	90*
O=S(=O)(c1ccc(Cl)s1)N1CCN(Cc2ccccc2)CC1	-4	-3	-1	81*
CCOC(=O)C/C(C)=N/NC(=O)CN(c1ccc(Br)cc1)S(=O)(=O)c1ccccc1	-1	2	1	15
O=C(CNC(=O)c1cnccc1C(F)(F)F)c1cccc(Cl)c1	-1	1	-2	4
CCn1c2ccccc2c2cc(NC(=O)c3coc(=O)c(Br)c3)ccc21	73*	0	100*	30
O=C(O)CSc1nc2sc3c(c2c(=O)n1Cc1ccccc1)CCCCC3	-1	2	6	nt
CC(C)CCN1CCC(Cc2ccccc2)(NC(=O)c2ccccc2)C1=O (stereo not drawn)	0	0	0	nt
CN1/C(=C\C(=O)Nc2ccc(F)cc2)C(C)(C)c2ccccc21	3	-1	6	64
CC(C)NC(=S)N/N=C/c1ccc(C(C)(C)C)cc1	1	-1	2	91*
Cc1cccc(N=C2NC(=O)/C(=C3/C(=O)N(C)c4ccccc43)S2)c1C	0	1	4	88*
C=CCN(CC=C)S(=O)(=O)c1ccc(NC(=S)NC(=O)/C=C/c2ccccc2)cc1	3	0	5	5
CCCc1sc(N/N=C/c2ccccn2)nc1-c1ccc(F)cc1	7	0	20	87*
O=C(COc1cccc(OC(F)F)c1)Nc1ccc(SC(F)F)cc1	6	0	-1	94*
CCCc1cc(=O)[nH]c(SCC(=O)N(CCOC)c2c(N)n(Cc3ccccc3)c(=O)[nH]c2=O)n1	-3	1	-1	nt
CN(C)c1ccc(NC2=C(Cl)C(=O)c3ccccc3C2=O)cc1	0	-1	26	95*
Cc1ccccc1-c1nc(S(=O)(=O)c2ccc(Cl)cc2)c(NCCN2CCOCC2)o1	-2	0	0	90*
Cc1ccc(C(=O)N2C(=O)C(c3ccccc3)Oc3ccccc32)cc1 (stereo not drawn)	-3	0	1	15
Clc1ccc(CNc2ccc3nnc(-c4ccccc4)n3n2)cc1	-1	0	2	66
Cc1cc(C(=O)CSc2nncs2)c(C)n1Cc1ccco1	-8	1	0	11
O=C(Oc1ccc(Cl)c2cccnc12)c1cccc([N+](=O)[O-])c1	8	0	20	50
Cc1ccccc1NC(=O)c1cc(C(=O)c2cc(Cl)ccc2O)cn(-c2ccccc2C)c1=O	3	0	7	70*
Cn1ccc(C(=O)N/N=C/c2ccccc2[N+](=O)[O-])n1	1	0	4	-13
CCOc1cc(-c2nc(-c3ccc(C)nc3OC)no2)cc(OCC)c1OCC	nt	nt	nt	77*
